The values below come from PubChem BioAssay.

Activity calls are given as the source filed them.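 The calls were made as follows, unless noted: active = Her2 level under about 52% in both replicate screens, with viability over 70% of control (limit read from the data); inconclusive = Her2 under the limit in one screen only, or viability under 70%; inactive = Her2 level above the set limit.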

The nature of experiment [1]: Her2 expression decrease, cell viability multiplex – SKBR3 breast tumor cells, AlphaScreen, ATP viability, primary screen (AID 461).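 As to Her2 level: lower value means less Her2 protein in the cells.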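 As to viability: percent of carrier control wells set as 100% viability.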 The following applies: SKBR3 Her2 protein level, 18-24 h, measured here: SKBR3 viability, ATP luminescence, at 10 µM.
Experiment [2] addresses Receptor tyrosine-protein kinase erbB-2 (Homo sapiens) (UniProt P04626). The experiment is described as above. The following applies: 18-24 h, at 10 µM, stronger effect = lower value.
Experiment [3] can be described thus: reduced viability of SK-BR-3 breast cancer cells – cell-based, 24 h, human, pilot screen (AID 572;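 active = viability at or below 10% of carrier control in both of two separate runs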;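 also: compound exposure lasted between 18 and 24 h rather than exactly 24 h; 100% = carrier-treated control wells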). Particulars: SK-BR-3 viability, CellTiter-Glo luminescence, at 10 µM, stronger effect = lower value.
Experiment [4] is described as follows: HUVEC growth inhibition – cell-based, human, primary screen (AID 575;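 active = viability at or below 30% in both replicate assays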;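 also: 100% = median of untreated cell wells with 0.1% DMSO on each plate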). The following applies: HUVEC proliferation, CellTiter-Glo luminescence, 72 h; at 10 µM; stronger effect = lower value. The method, boiled down:
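Test system: HUVEC primary cells. Quantity: 1250 endothelial cells in each well. Dosing: single-point 10 µM, DMSO 0.1% final. Incubation: 72 h treatment at 37 °C. Measured by: CTG luminescence. Control set: DMSO cell controls and MePR drug controls. Plate: collagen-coated 384-well format.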

The nature of experiment [5]: H69AR cell proliferation blockers – human, duplicate replicates, primary screen (AID 580;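 active = viability at or under a set limit in both replicates, limit being median viability minus 3 SD, cut at about 48% in these data, passing the limit was not always enough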;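 also: 100% = mean luminescence of untreated wells and 0% = no signal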). Particulars: H69AR lung tumor cells viability, ATP luminescence, 72 h; at 10 µM; stronger effect = lower value.
Experiment [6] can be described thus: MRP1 drug-resistance reversers in H69AR cells – cell-based, doxorubicin co-treatment, pilot screen (AID 601;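 active = viability loss from added drug above about 55%, and viability with drug at most 40%, in both replicates, limit read from the data, passing the limit was not always enough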). Particulars: CellTiter-Glo, 72 h, at 10 µM; for differential viability (reversal): stronger effect = higher value.
Experiment [7] in a line: yeast transport mutant growth inhibition pilot in 384-well plates, post-Golgi transport modulator project (AID 636; in the data active = inhibition above about 31%). Particulars: absorbance 615 nm, about 18 h, stronger effect = higher value.
Experiment [8] in a line: growth suppression of yeast trafficking mutant, preliminary HTS, modulators of trafficking downstream of Golgi apparatus project, 1536-format plate, OD 615 nm (AID 637; in the data active = inhibition above about 30%). Particulars: yeast transport mutant growth, absorbance 615 nm, 18 h; stronger effect = higher value.
The mark [9] stands for this setting: H69AR cells + 2 uM doxorubicin, measured here: viability with 2 uM doxorubicin, stronger effect = lower value.
[10] abbreviates: H69AR cells, compound alone cytotoxicity.

Sequence of Receptor tyrosine-protein kinase erbB-2 (Homo sapiens) (P04626 whole entry, looked up): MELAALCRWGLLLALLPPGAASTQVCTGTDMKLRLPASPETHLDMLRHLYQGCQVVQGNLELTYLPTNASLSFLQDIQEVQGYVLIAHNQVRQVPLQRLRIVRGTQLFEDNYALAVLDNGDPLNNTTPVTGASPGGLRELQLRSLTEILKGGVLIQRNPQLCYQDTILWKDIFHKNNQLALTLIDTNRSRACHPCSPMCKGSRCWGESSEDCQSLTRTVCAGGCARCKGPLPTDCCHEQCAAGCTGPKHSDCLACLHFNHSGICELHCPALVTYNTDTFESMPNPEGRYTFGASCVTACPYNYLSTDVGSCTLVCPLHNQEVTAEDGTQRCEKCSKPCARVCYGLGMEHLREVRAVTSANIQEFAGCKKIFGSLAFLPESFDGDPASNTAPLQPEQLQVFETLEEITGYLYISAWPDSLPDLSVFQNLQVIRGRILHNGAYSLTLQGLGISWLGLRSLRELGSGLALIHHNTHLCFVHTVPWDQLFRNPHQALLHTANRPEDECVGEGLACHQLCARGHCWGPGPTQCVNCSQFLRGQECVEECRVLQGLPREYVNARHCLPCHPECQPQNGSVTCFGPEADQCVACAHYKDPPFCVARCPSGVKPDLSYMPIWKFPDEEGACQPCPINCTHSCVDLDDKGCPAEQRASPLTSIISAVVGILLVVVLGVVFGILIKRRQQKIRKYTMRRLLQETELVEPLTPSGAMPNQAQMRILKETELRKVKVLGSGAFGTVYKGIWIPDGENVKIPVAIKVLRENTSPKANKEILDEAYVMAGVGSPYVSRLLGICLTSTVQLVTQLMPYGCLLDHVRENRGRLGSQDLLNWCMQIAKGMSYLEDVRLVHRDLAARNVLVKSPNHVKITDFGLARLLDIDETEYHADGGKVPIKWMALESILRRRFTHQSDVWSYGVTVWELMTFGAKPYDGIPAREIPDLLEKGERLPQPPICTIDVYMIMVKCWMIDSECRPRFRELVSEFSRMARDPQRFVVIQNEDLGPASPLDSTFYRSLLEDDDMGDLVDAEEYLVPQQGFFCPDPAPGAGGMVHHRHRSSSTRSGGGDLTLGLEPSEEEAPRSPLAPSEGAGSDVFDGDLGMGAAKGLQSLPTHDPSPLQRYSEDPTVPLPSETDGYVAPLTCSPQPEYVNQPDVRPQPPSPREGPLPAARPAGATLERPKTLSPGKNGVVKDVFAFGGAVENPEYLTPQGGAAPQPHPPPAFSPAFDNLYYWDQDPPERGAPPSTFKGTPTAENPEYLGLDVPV

On to `COc1ccc(C(=O)N2CCCc3ccccc32)cc1`, for which the viability is 87.5% in experiment [1]; 87.5% (inactive) in experiment [3]; 116% (inactive) in experiment [4]; 104% (inactive) in experiment [5]; 93% in experiment [6] (setting [9]); 104% in experiment [6] (setting [10]). The Her2 level in experiment [2] is 94% (inactive). The differential viability (reversal) in experiment [6] (H69AR cells + 2 uM doxorubicin) was 11.1% (inactive). For the same compound, the inhibition in experiment [7] was -4% (inactive); in experiment [8] it was 5.81% (inactive).

`Cc1ccc(-n2cnnn2)c2cccnc12`: the viability in experiment [1] was 95.5%; in experiment [3] it was 95.5% (inactive); in experiment [4], 72.1% (inactive); in experiment [5], 101% (inactive); in experiment [6] (setting [9]), 93.5%; in experiment [6] (setting [10]), 101%. Further, in experiment [2], the Her2 level is 92% (inactive). For the same compound, in experiment [6] (H69AR cells + 2 uM doxorubicin), the differential viability (reversal) was 7.82% (inactive). The inhibition in experiment [7] was -5.53% (inactive); in experiment [8], 4.83% (inactive).

Take `CCOC(=O)C(NC(C)=O)(NS(=O)(=O)c1ccccc1)C(F)(F)F` (stereo not given): the viability is 122% in experiment [1]; 122% (inactive) in experiment [3]; 101% (inactive) in experiment [4]; 100% (inactive) in experiment [5]; 94.2% in experiment [6] (setting [9]); 100% in experiment [6] (setting [10]). Besides, in experiment [2], the Her2 level was 101% (inactive). In experiment [6] (H69AR cells + 2 uM doxorubicin), the differential viability (reversal) is 5.89% (inactive). Besides, the inhibition is -4.16% (inactive) in experiment [7] and 1.59% (inactive) in experiment [8].

In the case of `COc1ccc(CN2CC(C(=O)NCCCOC(C)C)CC2=O)cc1` (stereo not given), the viability in experiment [1] is 101%; in experiment [3] it was 101% (inactive); in experiment [4], 107% (inactive); in experiment [5] it was 99.1% (inactive); in experiment [6] (setting [9]) it was 95.2%; in experiment [6] (setting [10]) it was 99.1%. The Her2 level in experiment [2] is 90.5% (inactive). Also, the differential viability (reversal) in experiment [6] (H69AR cells + 2 uM doxorubicin) was 3.83% (inactive). For the same compound, the inhibition in experiment [7] is -2.11% (inactive); in experiment [8], 0.81% (inactive).

As to `COC(=O)c1ccccc1NC(=O)C1CCCCC1C(=O)O` (stereo not given), the viability in experiment [1] is 103%; in experiment [3], 103% (inactive); in experiment [4], 91% (inactive); in experiment [5], 90.3% (inactive); in experiment [6] (setting [9]), 91.8%; in experiment [6] (setting [10]), 90.3%. In experiment [2], the Her2 level is 116% (inactive). For the same compound, the differential viability (reversal) in experiment [6] (H69AR cells + 2 uM doxorubicin) was -1.56% (inactive). Besides, the figures for the inhibition in experiment [7] and in experiment [8] were -2.93% (inactive) and -9.52% (inactive), respectively.

Take `Cc1nnc(N2C(=O)c3oc4ccccc4c(=O)c3C2c2ccco2)s1` (stereo not given): the viability in experiment [1] is 93%; in experiment [3], 93% (inactive); in experiment [4], 115% (inactive); in experiment [5], 95.2% (inactive); in experiment [6] (setting [9]), 85.6%; in experiment [6] (setting [10]), 95.2%. For the same compound, in experiment [2], the Her2 level was 99.5% (inactive). Moreover, the differential viability (reversal) in experiment [6] (H69AR cells + 2 uM doxorubicin) is 9.59% (inactive). The inhibition was -1.54% (inactive) in experiment [7] and 0.83% (inactive) in experiment [8].

Take `Cn1c(=O)n(Cc2ccc(F)cc2)c(=O)c2c1nc1n2CCCN1Cc1ccccc1`: the viability in experiment [1] was 88.5%; in experiment [3] it was 88.5% (inactive); in experiment [4], 78.4% (inactive); in experiment [5], 70.1% (inactive); in experiment [6] (setting [9]) it was 32.6%; in experiment [6] (setting [10]), 70.1%. Also, the Her2 level in experiment [2] was 80.5% (inactive). Moreover, in experiment [6] (H69AR cells + 2 uM doxorubicin), the differential viability (reversal) is 37.5% (inactive). The inhibition in experiment [7] is 0% (inactive); in experiment [8], 1.33% (inactive).

On to `O=C(CSc1nnc(CNC(=O)c2cccs2)o1)NCCc1ccccc1`, for which the viability in experiment [1] was 104%; in experiment [3] it was 104% (inactive); in experiment [4], 92.4% (inactive); in experiment [5] it was 101% (inactive); in experiment [6] (setting [9]), 98.6%; in experiment [6] (setting [10]), 101%. Further, the Her2 level in experiment [2] is 103% (inactive). In addition, in experiment [6] (H69AR cells + 2 uM doxorubicin), the differential viability (reversal) was 2.05% (inactive). Further, the inhibition in experiment [7] was -0.9% (inactive); in experiment [8], -3% (inactive).

For `Cc1ccc(NC(=O)CCC(=O)O)cc1F`, the viability in experiment [1] is 106%; in experiment [3], 106% (inactive); in experiment [4], 88.8% (inactive); in experiment [5] it was 104% (inactive); in experiment [6] (setting [9]), 91.8%; in experiment [6] (setting [10]) it was 104%. Besides, in experiment [2], the Her2 level was 82.5% (inactive). In addition, the differential viability (reversal) in experiment [6] (H69AR cells + 2 uM doxorubicin) was 12.2% (inactive). For the same compound, the inhibition was -6.3% (inactive) in experiment [7] and -2.7% (inactive) in experiment [8].

For the compound `Cc1cc(C)c2c(C)nn(C3CCCCC3)c2n1`, the viability is 81.5% in experiment [1]; 81.5% (inactive) in experiment [3]; 80.8% (inactive) in experiment [4]; 95.5% (inactive) in experiment [5]; 83.2% in experiment [6] (setting [9]); 95.5% in experiment [6] (setting [10]). For the same compound, in experiment [2], the Her2 level is 114% (inactive). Besides, in experiment [6] (H69AR cells + 2 uM doxorubicin), the differential viability (reversal) was 12.3% (inactive). Moreover, the results for the inhibition in experiment [7] and in experiment [8] were 6.62% (inactive) and 14.1% (inactive), respectively.

Consider `COC(=O)c1ccc(CSc2nc3c(cnn3-c3ccc(C)c(C)c3)c(=O)[nH]2)o1`, for which the viability in experiment [1] was 90%; in experiment [3] it was 90% (inactive); in experiment [4] it was 18.9% (active); in experiment [5], 88.4% (inactive); in experiment [6] (setting [9]) it was 77.8%; in experiment [6] (setting [10]) it was 88.4%. The Her2 level in experiment [2] was 91.5% (inactive). In experiment [6] (H69AR cells + 2 uM doxorubicin), the differential viability (reversal) was 10.6% (inactive). Besides, the inhibition in experiment [7] is -3.6% (inactive); in experiment [8], -1.64% (inactive).

With `CC(C(=O)Nc1ccccc1-c1ccccc1)N1CCN(C(=O)c2ccco2)CC1` (stereo not given), the viability is 91.5% in experiment [1]; 91.5% (inactive) in experiment [3]; 96.2% (inactive) in experiment [4]; 74.1% (inactive) in experiment [5]; 65.8% in experiment [6] (setting [9]); 74.1% in experiment [6] (setting [10]). Also, in experiment [2], the Her2 level was 95% (inactive). In addition, in experiment [6] (H69AR cells + 2 uM doxorubicin), the differential viability (reversal) was 8.3% (inactive). Also, the results for the inhibition in experiment [7] and in experiment [8] were -6.18% (inactive) and 0.32% (inactive), respectively.

Consider `CCOC(=O)c1ccc(N2C(=O)CC(N3CCN(C/C=C/c4ccccc4)CC3)C2=O)cc1` (stereo not given), for which the viability in experiment [1] was 84%; in experiment [3] it was 84% (inactive); in experiment [4] it was 91.4% (inactive); in experiment [5], 84.3% (inactive); in experiment [6] (setting [9]), 85.9%; in experiment [6] (setting [10]), 84.3%. Further, the Her2 level in experiment [2] was 91.5% (inactive). For the same compound, the differential viability (reversal) in experiment [6] (H69AR cells + 2 uM doxorubicin) was -1.62% (inactive). In addition, the inhibition in experiment [7] was -0.64% (inactive); in experiment [8], -2.5% (inactive).

In the case of `Cc1cccc(OCC(=O)N(Cc2cccs2)C2CCS(=O)(=O)C2)c1C` (stereo not given), the viability in experiment [1] is 96.5%; in experiment [3] it was 96.5% (inactive); in experiment [4], 72.8% (inactive); in experiment [5], 94.6% (inactive); in experiment [6] (setting [9]), 91.4%; in experiment [6] (setting [10]), 94.6%. In addition, the Her2 level in experiment [2] was 83.5% (inactive). In experiment [6] (H69AR cells + 2 uM doxorubicin), the differential viability (reversal) is 3.22% (inactive). Moreover, the inhibition in experiment [7] was -6.35% (inactive); in experiment [8] it was 3.02% (inactive).

`Cc1ccc(-n2nnnc2SCC(=O)N2CCN(C(=O)c3ccco3)CC2)c(C)c1`: the viability in experiment [1] was 119%; in experiment [3], 119% (inactive); in experiment [4], 86% (inactive); in experiment [5], 95.5% (inactive); in experiment [6] (setting [9]) it was 94.8%; in experiment [6] (setting [10]) it was 95.5%. Further, the Her2 level in experiment [2] was 84.5% (inactive). In addition, the differential viability (reversal) in experiment [6] (H69AR cells + 2 uM doxorubicin) was 0.745% (inactive). In addition, the inhibition in experiment [7] was -7.76% (inactive); in experiment [8], -2.18% (inactive).
